Assay results published in ChEMBL document CHEMBL3621107, “Ring fusion strategy for synthesis and lead optimization of sulfur-substituted anthra[1,2-c][1,2,5]thiadiazole-6,11-dione derivatives as promising scaffold of antitumor agents” (Eur J Med Chem, 2015).

Assays:
Type in all cases: functional
[1] = Cytotoxicity against human renal cancer cells assessed as growth inhibition after 48 hrs by SRB assay; conditions: Cancer cell lines
How it was run: (§1)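 Values come from the NCI-60 five-dose panel (0.01–100 µM). The subpanel MID is the mean GI50 over the lines of that tumour subpanel. The selectivity ratio is the full-panel MID divided by the subpanel MID; 3–6 is rated moderate and >6 high.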

[2] = Cytotoxicity against human EKVX cells after 48 hrs by SRB assay
How it was run: (§2)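 NCI-60 human tumour cell panel screen, second stage, run by the NCI Developmental Therapeutics Program. Compounds were tested at five concentrations (0.01, 0.1, 1, 10 and 100 μM). Percentage growth was plotted against log10 concentration for each cell line. GI50, TGI and LC50 were taken from these dose-response curves.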

BT-549 = assay: Cytotoxicity against human BT549 cells after 48 hrs by SRB assay; conditions: BT-549, 48 h; how it was run: as §2
U-251 = assay: Cytotoxicity against human U251 cells after 48 hrs by SRB assay; conditions: U-251, 48 h
How it was run: (§3)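 NCI-60 five-dose study run by NCI DTP at 0.01, 0.1, 1, 10 and 100 µM. Percentage growth at each level was plotted against log10 concentration for each line, and GI50, TGI and LC50 were read from the dose-response curves.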

PC-3 = assay: Cytotoxicity against human PC3 cells after 48 hrs by SRB assay; conditions: PC-3, 48 h
How it was run: (§4)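 Second-stage NCI-60 panel run by the NCI Developmental Therapeutics Program, covering nine tumour subpanels. Five concentrations were tested: 0.01, 0.1, 1, 10 and 100 μM. Percentage growth at each level was plotted against log10 drug concentration. GI50, TGI and LC50 were read from these dose-response curves. Subpanel MID values were divided into the full-panel MID to give selectivity ratios.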

MDA-MB-468 = assay: Cytotoxicity against human MDA-MB-468 cells after 48 hrs by SRB assay; conditions: MDA-MB-468, 48 h; how it was run: as §4
SNB-75 = assay: Cytotoxicity against human SNB75 cells after 48 hrs by SRB assay; conditions: SNB-75, 48 h; how it was run: as §3
CCRF-CEM = assay: Cytotoxicity against human CCRF-CEM cells after 48 hrs by SRB assay; how it was run: as §2
[3] = Cytotoxicity against human CNS cancer cells assessed as growth inhibition after 48 hrs by SRB assay; conditions: Cancer cell lines
How it was run: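 NCI-60 five-dose data (0.01–100 μM) were grouped by tumour subpanel. A subpanel mean (MID) of GI50 was computed for the CNS cancer lines. A selectivity ratio was obtained as full-panel MID divided by subpanel MID: 3–6 counts as moderate, >6 as high.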

CAKI-1 = assay: Cytotoxicity against human Caki1 cells after 48 hrs by SRB assay; conditions: CAKI-1, 48 h; how it was run: as §2
UACC-257 = assay: Cytotoxicity against human UACC257 cells after 48 hrs by SRB assay; conditions: UACC-257, 48 h; how it was run: as §3
NCI-H522 = assay: Cytotoxicity against human NCI-H522 cells after 48 hrs by SRB assay; conditions: NCI-H522, 48 h; how it was run: as §4
OVCAR-3 = assay: Cytotoxicity against human OVCAR3 cells after 48 hrs by SRB assay; conditions: OVCAR-3, 48 h; for CC50: read-out: LC50 (the source's name); how it was run: as §4
HCT-116 = assay: Cytotoxicity against human HCT116 cells after 48 hrs by SRB assay; conditions: HCT-116, 48 h; for CC50: read-out: LC50 (the source's name); how it was run: as §2
RPMI-8226 = assay: Cytotoxicity against human RPMI8226 cells after 48 hrs by SRB assay; conditions: RPMI-8226, 48 h; how it was run: as §4
SNB-19 = assay: Cytotoxicity against human SNB19 cells after 48 hrs by SRB assay; conditions: SNB-19, 48 h; how it was run: as §4
HL-60(TB) = assay: Cytotoxicity against human HL-60(TB) cells after 48 hrs by SRB assay; conditions: HL-60, 48 h
How it was run: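 NCI Developmental Therapeutics Program 60-cell-line screen, second stage: cells exposed to five concentrations (0.01, 0.1, 1, 10 and 100 μM). Growth is plotted against log10 concentration for each line, and GI50, TGI and LC50 are read from the dose-response curves.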

SK-MEL-28 = assay: Cytotoxicity against human SK-MEL-28 cells after 48 hrs by SRB assay; conditions: SK-MEL-28, 48 h; for CC50: read-out: LC50 (the source's name); how it was run: as §4
SK-MEL-2 = assay: Cytotoxicity against human SK-MEL-2 cells after 48 hrs by SRB assay; conditions: SK-MEL-2, 48 h; how it was run: as §4
NCI-H226 = assay: Cytotoxicity against human NCI-H226 cells after 48 hrs by SRB assay; conditions: NCI-H226, 48 h; how it was run: as §4
[4] = Cytotoxicity against human prostate cancer cells assessed as growth inhibition after 48 hrs by SRB assay; conditions: Cancer cell lines; how it was run: as §1
HCT-15 = assay: Cytotoxicity against human HCT15 cells after 48 hrs by SRB assay; conditions: HCT-15, 48 h; how it was run: as §2
SW-620 = assay: Cytotoxicity against human SW620 cells after 48 hrs by SRB assay; conditions: SW-620, 48 h; how it was run: as §3
NCI-H23 = assay: Cytotoxicity against human NCI-H23 cells after 48 hrs by SRB assay; conditions: NCI-H23, 48 h; how it was run: as §4
NCI-H322M = assay: Cytotoxicity against human NCI-H322M cells after 48 hrs by SRB assay; how it was run: as §4
A498 = assay: Cytotoxicity against human A498 cells after 48 hrs by SRB assay; conditions: A498, 48 h; how it was run: as §2
[5] = Cytotoxicity against human leukemia cells assessed as growth inhibition after 48 hrs by SRB assay; conditions: Leukemia cell; how it was run: as §1
OVCAR-5 = assay: Cytotoxicity against human OVCAR5 cells after 48 hrs by SRB assay; conditions: OVCAR-5, 48 h; how it was run: as §4

O=C1c2ccccc2C(=O)c2c1cc(SCc1ccccc1)c1nsnc21
GI50 [1]: 12.7 µM | GI50 [2]: 14.2 µM | LC50 [2]: > 50 µM | TGI [2]: 26.3 µM | GI50 (BT-549): 15.2 µM | LC50 (BT-549): > 50 µM | TGI (BT-549): 28.4 µM | GI50 (U-251): 6.46 µM | LC50 (U-251): 30.3 µM | TGI (U-251): 14 µM | GI50 (PC-3): 10.8 µM | LC50 (concentration killing 50% of cells) (PC-3): 50.1 µM | TGI (PC-3): 43.4 µM | GI50 (MDA-MB-468): 0.89 µM | LC50 (MDA-MB-468): 4.21 µM | TGI (MDA-MB-468): 1.93 µM | GI50 (SNB-75): 8.26 µM | LC50 (concentration killing 50% of cells) (SNB-75): 31 µM | TGI (SNB-75): 16 µM | GI50 (CCRF-CEM): 1.3 µM | LC50 (CCRF-CEM): > 50 µM | TGI (CCRF-CEM): 5.06 µM | GI50 [3]: 9.48 µM | GI50 (CAKI-1): 9.68 µM | LC50 (concentration causing 50% net cell kill) (CAKI-1): > 50 µM | TGI (CAKI-1): 26.2 µM | GI50 (UACC-257): 9.05 µM | LC50 (UACC-257): 35.4 µM | TGI (UACC-257): 17.1 µM | GI50 (NCI-H522): 8.64 µM | LC50 (concentration giving 50% net cell kill) (NCI-H522): > 50 µM | TGI (NCI-H522): > 50 µM | GI50 (OVCAR-3): 8.16 µM | TGI (OVCAR-3): 15.1 µM | CC50 (OVCAR-3): 27.9 µM | GI50 (HCT-116): 7.29 µM | TGI (HCT-116): 14.2 µM | CC50 (HCT-116): 27.5 µM | GI50 (RPMI-8226): 8.45 µM | LC50 (RPMI-8226): > 50 µM | TGI (RPMI-8226): 33.4 µM | GI50 (SNB-19): 12.7 µM | LC50 (SNB-19): > 50 µM | TGI (SNB-19): 38.8 µM | GI50 (HL-60(TB)): 1.63 µM | LC50 (HL-60(TB)): > 50 µM | TGI (HL-60(TB)): > 50 µM | GI50 (SK-MEL-28): 10.3 µM | TGI (SK-MEL-28): 17.5 µM | CC50 (SK-MEL-28): 42.9 µM | GI50 (SK-MEL-2): 8.58 µM | LC50 (SK-MEL-2): 33.7 µM | TGI (SK-MEL-2): 18.6 µM | GI50 (NCI-H226): > 50 µM | LC50 (concentration killing 50% of starting cells) (NCI-H226): > 50 µM | TGI (NCI-H226): 35.2 µM | GI50 [4]: 10.5 µM | GI50 (HCT-15): 8.27 µM | LC50 (HCT-15): 35.3 µM | TGI (HCT-15): 17.1 µM | GI50 (SW-620): 9.99 µM | LC50 (50% lethal concentration) (SW-620): 35.1 µM | TGI (SW-620): 18.7 µM | GI50 (NCI-H23): 8.25 µM | LC50 (NCI-H23): > 50 µM | TGI (NCI-H23): > 50 µM | GI50 (NCI-H322M): > 50 µM | LC50 (concentration causing 50% net cell kill) (NCI-H322M): > 50 µM | TGI (NCI-H322M): > 50 µM | GI50 (A498): > 50 µM | LC50 (concentration killing 50% of cells) (A498): > 50 µM | TGI (A498): > 50 µM | GI50 [5]: 2.67 µM

CC(C)Sc1cc2c(c3nsnc13)C(=O)c1ccccc1C2=O
GI50 [1]: 1.58 µM | GI50 (BT-549): 2.19 µM | LC50 (BT-549): 29.8 µM | TGI (BT-549): 8.38 µM | GI50 (U-251): 1.48 µM | LC50 (U-251): 6.75 µM | TGI (U-251): 3.16 µM | GI50 (PC-3): 0.25 µM | LC50 (concentration killing 50% of cells) (PC-3): 75.4 µM | TGI (PC-3): 1.38 µM | GI50 (MDA-MB-468): 0.37 µM | LC50 (MDA-MB-468): 4.39 µM | TGI (MDA-MB-468): 1.42 µM | GI50 (SNB-75): 0.52 µM | LC50 (concentration killing 50% of cells) (SNB-75): 23.9 µM | TGI (SNB-75): 3.95 µM | LC50 (CCRF-CEM): > 100 µM | TGI (CCRF-CEM): 0.58 µM | GI50 (OVCAR-5): 2.07 µM | LC50 (OVCAR-5): 7.94 µM | TGI (OVCAR-5): 4.05 µM | GI50 [3]: 1.79 µM | GI50 (CAKI-1): 0.59 µM | LC50 (concentration causing 50% net cell kill) (CAKI-1): 9.08 µM | TGI (CAKI-1): 2.59 µM | GI50 (UACC-257): 0.57 µM | LC50 (UACC-257): 4.47 µM | TGI (UACC-257): 1.88 µM | GI50 (NCI-H522): 2.38 µM | LC50 (concentration giving 50% net cell kill) (NCI-H522): 9.96 µM | TGI (NCI-H522): 4.87 µM | GI50 (OVCAR-3): 0.25 µM | TGI (OVCAR-3): 0.638 µM | CC50 (OVCAR-3): 2.98 µM | GI50 (HCT-116): 0.29 µM | TGI (HCT-116): 1.01 µM | CC50 (HCT-116): 4.22 µM | GI50 (RPMI-8226): 0.29 µM | LC50 (RPMI-8226): > 100 µM | TGI (RPMI-8226): 1.78 µM | GI50 (SNB-19): 3.32 µM | LC50 (SNB-19): 36.3 µM | TGI (SNB-19): 13.1 µM | GI50 (HL-60(TB)): 0.23 µM | LC50 (HL-60(TB)): 40.8 µM | TGI (HL-60(TB)): 0.617 µM | GI50 (SK-MEL-28): 2.72 µM | TGI (SK-MEL-28): 5.99 µM | CC50 (SK-MEL-28): 18.8 µM | GI50 (SK-MEL-2): 0.99 µM | LC50 (SK-MEL-2): 5.87 µM | TGI (SK-MEL-2): 2.42 µM | GI50 (NCI-H226): 1.83 µM | LC50 (concentration killing 50% of starting cells) (NCI-H226): 14.6 µM | TGI (NCI-H226): 4.64 µM | GI50 [4]: 0.85 µM | GI50 (HCT-15): 1.69 µM | LC50 (HCT-15): 40.4 µM | TGI (HCT-15): 6.91 µM | GI50 (SW-620): 0.43 µM | LC50 (50% lethal concentration) (SW-620): 11.7 µM | TGI (SW-620): 2.21 µM | GI50 (NCI-H23): 0.56 µM | LC50 (NCI-H23): 8.48 µM | TGI (NCI-H23): 2.58 µM | GI50 (NCI-H322M): 2.85 µM | LC50 (concentration causing 50% net cell kill) (NCI-H322M): 38.7 µM | TGI (NCI-H322M): 11 µM | GI50 (A498): 0.56 µM | LC50 (concentration killing 50% of cells) (A498): 23.6 µM | TGI (A498): 4.28 µM | GI50 [5]: 0.25 µM
